Assay outcomes (PubChem BioAssay)
Sampled rows, rich in hits. Any-hit rate of the full collection: about 2.5%.
VIM-2 inhibitor: VIM-2 metallo-beta-lactamase inhibitors, primary screen, biochemical, epi-absorbance readout, Pseudomonas aeruginosa enzyme; purified VIM-2, nitrocefin hydrolysis, epi-absorbance fluorescence; inhibition, % at 5.6 µM; hit rate 0.89% among 290,000; AID 1527, 2009;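 active means inhibition above the mean of all tested compounds plus 3 SD, cutoff set per screening run, cut at about 7.5% in these data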;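 further: red hydrolysis product quenches plate fluorescence so inhibitors raise well fluorescence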
IMP-1 inh: IMP-1 metallo-beta-lactamase inhibitors, primary screen, biochemical, epi-absorbance readout, Pseudomonas aeruginosa enzyme. metallo-beta-lactamase IMP-1 (Pseudomonas aeruginosa). inhibition, % at 5.6 µM. hit rate 0.45% among 290,000. purified IMP-1, nitrocefin hydrolysis, epi-absorbance fluorescence;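 active means inhibition above the mean plus 3 SD of all compounds in the same screening run, cut at about 4.5% in these data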
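Assay system: purified recombinant IMP-1 beta-lactamase. Input: IMP-1 0.2 nM before substrate addition. Buffer or medium: Zinc- and detergent-supplemented HEPES buffer, pH 7.1. Schedule: 25 °C, 15 min preincubation, 25 min reaction. Signal: Epi-absorbance fluorescence, 480 nm excitation, 530 nm emission. Evaluation: percent inhibition from optical density relative to buffer-blank wells.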
dFosB act: activators of delta FosB homodimer, primary screen, biochemical, fluorescence polarization, TAMRA-CDK5 oligo, single point | Protein FosB (Mus musculus), P13346 | purified delta FosB; percent of positive-control signal above neutral wells | activation, % at 25 µM | hit rate 0.99% among 340,000;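 active means mean activation above about 17%, with every replicate also reaching it, limit read from the data, passing the limit was not always enough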
Target sequence (P13346 whole entry, looked up): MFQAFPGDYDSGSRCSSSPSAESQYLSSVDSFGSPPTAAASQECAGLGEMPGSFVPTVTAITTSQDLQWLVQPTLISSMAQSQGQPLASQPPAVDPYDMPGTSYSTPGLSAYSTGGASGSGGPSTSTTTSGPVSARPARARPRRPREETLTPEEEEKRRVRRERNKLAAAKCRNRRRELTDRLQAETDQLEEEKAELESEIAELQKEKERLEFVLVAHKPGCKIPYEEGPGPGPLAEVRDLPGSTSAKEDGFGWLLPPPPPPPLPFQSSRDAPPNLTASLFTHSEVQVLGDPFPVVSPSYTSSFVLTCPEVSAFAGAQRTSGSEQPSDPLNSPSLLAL
HTR2A ag: mouse Htr2a agonists via beta-arrestin recruitment, primary screen, cell-based, luminescence | hit rate 0.66% among 360,000 | AID 624169, 2012 | activation, % at 7.6 µM | 5-hydroxytryptamine receptor 2A (Mus musculus), P35363 | CHO-K1 mHTR2A beta-arrestin complementation; percent of 30 µM serotonin response;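 active means activation above a run cutoff, the mean activation of all tested compounds plus 3 SD, cut at about 14% in these data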
Of the large screens only hits and unclear results are named; the others gave an inactive call.

O=C(NC(NC(=S)Nc1cc(Cl)ccc1Cl)C(Cl)(Cl)Cl)c1ccco1 (stereo not drawn)	none
COc1ccc(-c2cc(C(=O)NC(C)c3ccccn3)c3ccccc3n2)cc1OC (stereo not drawn)	HTR2A ag 20.1 (no result: VIM-2 inhibitor, IMP-1 inh)
COc1ccccc1NC(=O)Cn1ncc2c1-c1ccccc1OC2	none
CCOc1ccc(CCNC(=O)c2cccc(S(=O)(=O)N3CCCCC3)c2)cc1OCC	none (no result: VIM-2 inhibitor, IMP-1 inh)
CCOC(=O)C(C(=O)OCC)c1cc(Br)c2noc3c2c1C(=O)c1ccccc1-3	none
Cc1cccc(C)c1N1C(=O)CC(Sc2ccccc2N)C1=O (stereo not drawn)	none (no result: VIM-2 inhibitor, IMP-1 inh, dFosB act)
CN(CCc1ccccc1)C(c1cc2ccccc2o1)c1nnnn1C(C)(C)C (stereo not drawn)	none (no result: VIM-2 inhibitor, IMP-1 inh, dFosB act)
O=C(COc1ccc2c3c(c(=O)oc2c1)CCC3)NCCCN1CCCC1=O	VIM-2 inhibitor 10.7
Cc1nnc2c3ccccc3c(-c3ccc(O)cc3)nn12	VIM-2 inhibitor 10
CN1C(=O)C(O)(CC(=O)c2cccnc2)c2ccccc21 (stereo not drawn)	IMP-1 inh 8.6
COc1ccc(CN2C(=O)c3ccccc3C2=O)cc1C(=O)Nc1ccccc1N1CCOCC1	none
CCOc1cc(-c2n[nH]c(=S)n2Cc2ccccc2)ccc1OC(F)F	none (no result: VIM-2 inhibitor, IMP-1 inh)
Cc1cccc(N(C)c2ncnc3onc(-c4ccc(F)cc4)c23)c1C	none
O=C(CNC(=O)c1ccc2c(c1)OCO2)N/N=C/c1cc(Br)ccc1O	dFosB act 61.7
COC(=O)C1CCN(C(=O)c2oc3c(Cl)cc(C)cc3c2C)CC1	none
O=C(/C=C/c1cc[n+](CC(=O)c2ccc3cccc4c3c2CC4)cc1)c1ccc2cccc3c2c1CC3	dFosB act 147.2
O=C(NNc1ncnc2sccc12)c1ccc(Cl)cc1	none
C=CC(=O)Nc1cccc(Oc2ccnc(Nc3ccc(N4CCN(C)CC4)cc3)n2)c1	dFosB act 65.5 (no result: VIM-2 inhibitor, IMP-1 inh)
CC(=O)OCC(=O)C1(O)CCC2C3CC(F)C4=CC(=O)CCC4(C)C3C(O)CC21C (stereo not drawn)	none (no result: VIM-2 inhibitor, IMP-1 inh)
O=S(=O)(Nc1cccc(F)c1)c1ccc(S(=O)(=O)N2CCOCC2)cc1	none (no result: VIM-2 inhibitor, IMP-1 inh, dFosB act)
C=C1SC(Nc2c(C)cc(C)cc2C)=NC12CCCCC2	none
CCOc1ccc(NC(=O)CN(C)C(=O)C(C)N2C(=O)c3ccccc3C2=O)cc1OCC (stereo not drawn)	none (no result: VIM-2 inhibitor, IMP-1 inh)
CCOC(=O)CC(=O)CSc1nc(-c2cccnc2)ccc1C#N	IMP-1 inh 5.3
CCNC(=O)c1cc2c(c(-c3cccc(-c4ccccc4F)c3)n1)[C@@H](CCO)N(C(=O)CC)C2	none (no result: VIM-2 inhibitor, IMP-1 inh, dFosB act)
CN1CCN(C(=O)c2ccc3c(=O)n(Cc4ccco4)c(=S)[nH]c3c2)CC1	VIM-2 inhibitor 8.3
O=C1c2c(O)cccc2Cc2cccc(O)c21	dFosB act 26 (no result: VIM-2 inhibitor, IMP-1 inh)
CC(C(=O)O)N1C(=O)C2C3CC(C2C1=O)C1C(c2ccccc2)c2sc(=O)[nH]c2SC31 (stereo not drawn)	IMP-1 inh 6.5
C=CCNC(=O)C1CC(=O)N(c2ccc(OCC(=O)Nc3cccc(OC)c3)cc2)C1 (stereo not drawn)	none
CCN(Cc1ccccc1)S(=O)(=O)c1ccc(C(=O)N(CCCN(C)C)c2nc3cc4c(cc3s2)OCCO4)cc1	dFosB act 42.2 (no result: VIM-2 inhibitor, IMP-1 inh)
COc1ccc([C@H]2C[C@H](O)[C@@H](n3cc(-c4ccc(F)cc4)nn3)CN2CC2CCCCC2)cc1	none (no result: VIM-2 inhibitor, IMP-1 inh, dFosB act)
CCCCS(=O)(=O)N1CCCC(C(=O)Oc2ccc(Cl)cc2)C1 (stereo not drawn)	IMP-1 inh 6.0
CN1OC[C@@H]2CN(C(=O)C(C)(C)C)[C@H](c3ccc(-c4cccnc4)cc3)C[C@@H]21	none (no result: VIM-2 inhibitor, IMP-1 inh, dFosB act)
CC(Nc1nc2ccccc2n2cnnc12)c1ccccc1 (stereo not drawn)	none
Cc1c(Cc2ccccc2)c(=O)oc2c(C)c(OC(C)C(=O)N[C@@H](Cc3ccccc3)C(=O)O)ccc12 (stereo partly drawn)	none
CC(C)n1ncc(N2CCOCC2)c(Cl)c1=O	none
Nc1ccn(C2CSC(CO)O2)c(=O)n1 (stereo not drawn)	none (no result: VIM-2 inhibitor, IMP-1 inh, dFosB act)
O=C(Nc1ccc(NC(=O)c2ccccn2)cc1)C(=O)Nc1ccc2c(c1)OCCO2	dFosB act 19
Cc1cccc(C(=O)N/N=C/c2coc3ccccc3c2=O)c1	IMP-1 inh 5.8
CCn1cc(/C=C(\NC(=O)c2ccc(OC)cc2)C(=O)N2CCOCC2)c2ccccc21	none
CCN1CCN(C(c2cccs2)C(C)NC(=S)Nc2cccc(C)c2C)CC1 (stereo not drawn)	none
CC(C)Oc1ccc2c3c(c(=O)oc2c1)CCC3	VIM-2 inhibitor 8.6
CCc1cc2cc3c(cc2nc1SCC(=O)Nc1nccs1)OCO3	none
Cc1cc(C)nc(NC(=S)NC(=O)c2ccccc2)n1	VIM-2 inhibitor 8.4
CCOC(=O)c1cccnc1SCC(=O)NC(C)CC (stereo not drawn)	none
O=C(CCCc1nc(-c2ccccc2Cl)no1)NCc1cccnc1	IMP-1 inh 5.7
CC(c1nnc(SCC(=O)c2c(N)n(C3CC3)c(=O)[nH]c2=O)n1-c1ccc(F)cc1)N(C)C (stereo not drawn)	none (no result: VIM-2 inhibitor, IMP-1 inh)
C[C@H](NC(=O)N1CCn2c1nc1ccccc12)C(=O)NCC1CCCO1 (stereo partly drawn)	none
CN(C)c1cc(Nc2ccc(O)cc2)c([N+](=O)[O-])c2nonc12	VIM-2 inhibitor 9.1
O=S(=O)([N-]c1nc2ccccc2nc1-n1cc[n+](Cc2ccccc2)c1)c1ccc(Br)cc1	none (no result: dFosB act)
COc1ccccc1-c1ccc(/C=C2\C=CC(=O)O2)o1	IMP-1 inh 5.4
COc1cc(C2/C(=C(\O)c3ccc4c(c3)OCCO4)C(=O)C(=O)N2Cc2ccco2)cc(OC)c1OC (stereo not drawn)	none
Cc1ccc2nc(-c3ccc(NC(=O)c4ccco4)cc3)[nH]c2c1	dFosB act 43
CCCCCCCCC1CC(C(=O)Nc2ccccc2)C(=O)O1 (stereo not drawn)	none (no result: VIM-2 inhibitor, IMP-1 inh)
Cc1c(OC(C)C(=O)N[C@H](C(=O)O)c2ccccc2)ccc2c3c(c(=O)oc12)CCCC3 (stereo partly drawn)	VIM-2 inhibitor 7.8
Cn1nc(-c2ccc(OCC(=O)Nc3ccccc3)cc2)c2ccccc2c1=O	VIM-2 inhibitor 9.3
CC(C)c1ccc(C(CC(=O)O)N2Cc3ccccc3C2=O)cc1 (stereo not drawn)	none
COc1ccc(CC(=O)Nc2ccc(C(=O)NCC(C)C)cc2)cc1	dFosB act 27.7
O=C(COc1ccc2c3c(c(=O)oc2c1)CCCC3)NCc1ccccn1	VIM-2 inhibitor 7.8
Nc1nc(SCC(=O)Nc2ccc([N+](=O)[O-])cc2)[nH]c(=O)c1NC(=O)c1ccc(Br)cc1	dFosB act 50
NC1=CC(=O)c2cccc3cccc1c23	IMP-1 inh 14.3 (no result: dFosB act, HTR2A ag)
COc1ccc(-n2nc(C(=O)NCC(=O)Nc3cc(OC)c(OC)c(OC)c3)c3ccccc3c2=O)cc1Cl	dFosB act 21
O=C(Cn1nnc(-c2ccccc2)n1)NNC(=O)c1ccccc1	none
CCn1c(C)nc2cc(C(=O)N/N=C/c3cccc(OC)c3O)ccc21	dFosB act 22
N#Cc1ccccc1OCC(=O)OCC(=O)NC1CCCC1	none (no result: VIM-2 inhibitor, IMP-1 inh)
COc1ccc(-c2csc(NC3CCCCC3)n2)c(OC)c1	IMP-1 inh 8.0
CCNC(=O)COC(=O)c1ccc(-n2nc(C)cc2C)cc1	none
CC1=CC(=C(C#N)C#N)C=C(C)N1CCN1CCN(C(=O)Nc2cccc(Cl)c2)CC1	dFosB act 30
